According to ChEMBL document CHEMBL4308843, “Identification of ABX-1431, a Selective Inhibitor of Monoacylglycerol Lipase and Clinical Candidate for Treatment of Neurological Disorders” (J Med Chem, 2018):
Active and inactive are the calls of the source. The rule behind the calls is not given here.

Assays:
Rattus norvegicus [1] = experiment: Antinociceptive activity in po dosed Sprague-Dawley rat brain assessed as inhibition of CES1c activity measured after 4 hrs post dose in presence of FP-Rh probe by gel-based ABPP assay; type: functional
Method in brief: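 Male Sprague Dawley rats, 6–12 weeks old, given single oral doses (0.03–10 mg/kg) in 0.5% methylcellulose at 5 mL/kg. Brains were taken 4 h post-dose and forebrain sections excised from one hemisphere. Brain proteome was labeled with FP-Rh (1 µM, 30 min) and analyzed by SDS-PAGE with in-gel fluorescence. Band intensity was normalized to vehicle.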

Rattus norvegicus [2] = experiment: Antinociceptive activity in Sprague-Dawley rat assessed as reduction in formalin-evoked paw licking duration at 3 mg/kg, po administered 4 hrs prior to formalin challenge and measured between 10 to 30 mins post formalin challenge; type: functional, organism-based
Rattus norvegicus [3] = experiment: Antinociceptive activity in Sprague-Dawley rat assessed as reduction in formalin-evoked paw licking duration at 3 mg/kg, po administered 4 hrs prior to formalin challenge and measured between 0 to 15 mins post formalin challenge; type: functional, organism-based
Cytochrome P450 1A2 = target: T1, Cytochrome P450 1A2 (Homo sapiens, UniProt P05177); experiment: Inhibition of recombinant human CYP1A2; type: ADME
T1 sequence (P05177 whole entry): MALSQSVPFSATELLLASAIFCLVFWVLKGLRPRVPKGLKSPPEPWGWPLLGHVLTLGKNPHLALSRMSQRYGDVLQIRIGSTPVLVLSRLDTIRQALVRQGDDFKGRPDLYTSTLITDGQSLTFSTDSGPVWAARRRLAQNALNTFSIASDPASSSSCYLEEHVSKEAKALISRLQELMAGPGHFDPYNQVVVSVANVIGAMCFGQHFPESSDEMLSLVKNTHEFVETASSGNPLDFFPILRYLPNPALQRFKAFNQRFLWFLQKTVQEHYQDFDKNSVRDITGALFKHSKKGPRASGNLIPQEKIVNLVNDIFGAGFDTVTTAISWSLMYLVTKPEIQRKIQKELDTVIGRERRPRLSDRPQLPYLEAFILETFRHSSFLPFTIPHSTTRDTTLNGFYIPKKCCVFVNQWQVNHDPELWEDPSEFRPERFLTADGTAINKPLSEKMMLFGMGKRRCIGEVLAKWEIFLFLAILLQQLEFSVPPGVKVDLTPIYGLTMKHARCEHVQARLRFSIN

Rattus norvegicus [4] = experiment: In vivo inhibition of MGLL in po dosed Sprague-Dawley rat brain assessed as increase in 2-AG measured at 4 hrs post dose by LC-MS/MS analysis; type: functional, organism-based
Method in brief: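 Male Sprague Dawley rats, 6–12 weeks old, single oral doses 0.03–10 mg/kg in 0.5% methylcellulose, 5 mL/kg. Killed 4 h post-dose; forebrain section (~100–200 mg) from one hemisphere analysed for 2-AG by LC-MS/MS.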

Mus musculus = experiment: In vivo inhibition of ABHD6 in po dosed ICR mouse brain measured 4 hrs post dose in presence of FP-Rh probe by gel-based ABPP assay; type: functional
Method in brief: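 Male ICR mice, 6–12 weeks old, given single oral doses (0.5–32 mg/kg, n = 3) in PEG400:ethanol:PBS (7/2/1 v/v/v) at 5 mL/kg. Brains were removed 4 h later and one hemisphere processed for gel-based ABPP. Proteome was labeled with FP-Rh (1 µM, 30 min) and read by in-gel fluorescence relative to vehicle.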

Cytochrome P450 2C19 = Cytochrome P450 2C19 (Homo sapiens, UniProt P33261); experiment: Inhibition of recombinant human CYP2C19; type: ADME
Sequence of Cytochrome P450 2C19 (P33261 whole entry): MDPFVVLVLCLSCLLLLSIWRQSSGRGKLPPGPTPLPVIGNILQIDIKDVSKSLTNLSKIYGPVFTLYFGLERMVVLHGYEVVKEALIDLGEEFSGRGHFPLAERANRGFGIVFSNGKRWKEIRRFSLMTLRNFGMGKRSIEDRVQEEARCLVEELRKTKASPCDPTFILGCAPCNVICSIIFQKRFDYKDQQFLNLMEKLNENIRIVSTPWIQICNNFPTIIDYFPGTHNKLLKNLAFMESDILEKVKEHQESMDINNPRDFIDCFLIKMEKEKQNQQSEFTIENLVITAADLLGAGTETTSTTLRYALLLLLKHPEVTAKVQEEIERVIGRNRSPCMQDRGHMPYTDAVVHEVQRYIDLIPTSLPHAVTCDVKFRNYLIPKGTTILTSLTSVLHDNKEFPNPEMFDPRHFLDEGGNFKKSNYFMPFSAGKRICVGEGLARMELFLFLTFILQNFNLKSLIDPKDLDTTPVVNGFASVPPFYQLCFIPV

[5] = Tmax in Sprague-Dawley rat at 1 mg/kg, iv or 5 mg/kg, po by LC-MS analysis; type: ADME, organism-based; details: in vivo
Method in brief: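 Rats (n = 3 per route) were dosed at 1 mg/kg iv (70% PEG400 in HPBCD/saline) or 5 mg/kg po (70% PEG400 in 0.5% CMC/saline), fasted overnight to 4 h post-dose. Jugular-catheter blood (~100 µL) was sampled to 24 h into 400 µL acetonitrile to stop esterases. Samples were quantified by HPLC-MS/MS, with noncompartmental analysis.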

Cytochrome P450 2D6 = Cytochrome P450 2D6 (Homo sapiens, UniProt P10635); experiment: Inhibition of recombinant human CYP2D6; type: ADME
Sequence of Cytochrome P450 2D6 (P10635 whole entry): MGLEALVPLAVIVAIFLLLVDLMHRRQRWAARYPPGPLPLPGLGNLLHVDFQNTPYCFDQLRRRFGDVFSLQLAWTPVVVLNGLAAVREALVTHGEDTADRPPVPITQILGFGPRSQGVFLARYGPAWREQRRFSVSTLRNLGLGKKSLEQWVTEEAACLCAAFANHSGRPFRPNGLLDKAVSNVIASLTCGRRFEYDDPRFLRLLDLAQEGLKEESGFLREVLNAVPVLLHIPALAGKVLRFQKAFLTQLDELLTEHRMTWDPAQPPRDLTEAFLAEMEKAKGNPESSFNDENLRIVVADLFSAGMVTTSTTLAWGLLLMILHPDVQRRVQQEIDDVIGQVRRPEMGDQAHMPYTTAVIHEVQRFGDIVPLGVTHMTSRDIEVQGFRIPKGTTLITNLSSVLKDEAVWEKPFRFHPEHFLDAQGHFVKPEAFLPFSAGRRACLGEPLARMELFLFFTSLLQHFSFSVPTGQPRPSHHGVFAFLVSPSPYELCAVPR

[6] = target: T2, Monoacylglycerol lipase ABHD6 (Rattus norvegicus) (UniProt Q5XI64); experiment: Inhibition of ABHD6 in rat brain membrane homogenates at 0.001 to 10 uM preincubated for 30 mins followed by FP-Rh addition after 30 mins by gel-based ABPP assay; type: cell membranes
T2 sequence (whole entry): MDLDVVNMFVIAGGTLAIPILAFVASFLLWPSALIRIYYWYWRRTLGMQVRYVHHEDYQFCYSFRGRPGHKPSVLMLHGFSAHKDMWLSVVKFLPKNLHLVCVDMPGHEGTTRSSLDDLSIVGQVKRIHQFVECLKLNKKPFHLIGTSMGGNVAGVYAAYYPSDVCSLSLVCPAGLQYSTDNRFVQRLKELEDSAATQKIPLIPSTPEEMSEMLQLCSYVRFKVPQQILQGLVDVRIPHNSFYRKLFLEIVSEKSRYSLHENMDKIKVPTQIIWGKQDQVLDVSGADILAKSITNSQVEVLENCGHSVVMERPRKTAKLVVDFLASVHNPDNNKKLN

Canis lupus familiaris = species: Canis lupus familiaris; experiment: Inhibition of MGLL in dog brain membrane homogenates at 0.001 to 10 uM preincubated for 30 mins followed by FP-Rh addition after 30 mins by gel-based ABPP assay; type: cell membranes
Method in brief: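 Brain membrane homogenates (1 mg/mL protein) were preincubated with 0.001-10 µM inhibitor or DMSO for 30 min at 37°C, then labelled with 1 µM FP-Rh for 30 min at 25°C. Reactions were quenched in SDS-PAGE loading buffer, run on 10% gels and scanned in-gel. MGLL band intensities were normalised to DMSO (100%).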

For `O=C(OC(C(F)(F)F)C(F)(F)F)N1CCN(Cc2ccc(C(F)(F)F)cc2N2CCCC2)CC1` [ELCUBRAGISTAT], the ED50 (Rattus norvegicus [1]) was 1.2 mg/kg, the Activity (Rattus norvegicus [2]) was “Active” and the Activity (Rattus norvegicus [3]) was “Active”. The IC50 (Cytochrome P450 1A2) was greater than 50 µM, the inhibition (Rattus norvegicus [4]) was “Dose-dependent effect” and the ED50 (Mus musculus) was 32 mg/kg. It also gave an IC50 (Cytochrome P450 2C19) greater than 50 µM, a Tmax [5] of 8 h and an IC50 (Cytochrome P450 2D6) of 6.5 µM. For the same molecule, the inhibition [6] was “Active” and the inhibition (Canis lupus familiaris) was “Active”.
